pIC50: −log10 of the molar value. Bounds are passed on as bounds.

The record followed here is ChEMBL document CHEMBL1955718, “Discovery of new orally effective analgesic and anti-inflammatory hybrid furoxanyl N-acylhydrazone derivatives” (Bioorg Med Chem, 2012).

Data set [1] relates to HT-29. The experiment in a line: Inhibition of TNFalpha-induced NF-kappaB activation expressed in human HT-29 cells coexpressing hrGFP at 200 uM after 24 hrs by propidium iodide staining-based flow cytometric analysis relative to control. Type of data set: cell-based. In outline:
(§1)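 HT-29 cells stably expressing NF-κB-driven hrGFP given compound (DMSO <0.5%) for 2 h at the maximum non-cytotoxic concentration, then TNF-α at 3 ng/mL final for 18–24 h. Cells trypsinised and stained with propidium iodide; 5000 events gated on FSC/SSC. The %GFP-positive among PI-excluding live cells is normalised to TNF-α/DMSO control, ± SD.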

Data set [2] deals with HT-29. The experiment in a line: Pro-inflammatory activity in NFkappaB-GFP transfected human HT-29 cells at 25 to 400 uM after 24 hrs by propidium iodide staining-based flow cytometric analysis. Type of data set: ADME, cell-based. Particulars: ht-29, 24 h. The essentials: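 Reporter HT-29-NF-κB-hrGFP cells given compound alone, without TNF-α, for 18–24 h at 37 °C after the same 2 h pre-incubation. GFP-positive live (propidium iodide-excluding) cells counted by flow cytometry; IL-8 in supernatant measured by bead-based flow cytometry.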

Data set [3] can be described thus: Cytotoxicity against human HT-29 cells expressing NF-kappaB-hrGFP assessed as highest non-cytotoxic dose for 100% cell survival after 24 hrs by MTT assay. Particulars: read-out: Activity. Type of data set: cell-based. The essentials:
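HT-29 cells stably carrying pNF-κB-hrGFP, seeded at 0.5 × 10^6/mL in DMEM with 10% FBS, grown 24 h at 37 °C, 5% CO2. Compounds added in DMSO (<0.5% v/v final) at 12.5–400 µM for 24 h. Viability by MTT reduction (2 h), formazan dissolved in DMSO/glycine buffer, read at 560 nm.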

Data set [4] has as its system HT-29. The experiment in a line: Inhibition of NF-kappaB activation expressed in human HT-29 cells assessed as inhibition of TNFalpha-stimulated IL8 release at 100 uM after 24 hrs by flow cytometric analysis relative to control. It counts as cell-based. The essentials: (§2)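 Reporter HT-29-NF-κB-hrGFP cells pretreated 2 h with compound (DMSO <0.5%) at the highest concentration with 100% survival, then stimulated with TNF-α (3 ng/mL final) for 18–24 h at 37 °C. IL-8 in clarified supernatant measured by flow cytometric bead assay (500 events). Expressed as % of TNF-α/DMSO control ± SD; thalidomide as reference.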

The test system of data set [5] is HT-29. The experiment in a line: Inhibition of TNFalpha-induced NF-kappaB activation expressed in human HT-29 cells coexpressing hrGFP at 100 uM after 24 hrs by propidium iodide staining-based flow cytometric analysis relative to control. Type of data set: cell-based. The essentials:
as §1

Data set [6] concerns HT-29. The experiment in a line: Inhibition of NF-kappaB activation expressed in human HT-29 cells assessed as inhibition of TNFalpha-stimulated IL8 release at 200 uM after 24 hrs by flow cytometric analysis relative to control. Type of data set: cell-based. The essentials:
as §2

Data set [7] concerns HT-29. The experiment in a line: Inhibition of TNFalpha-induced NF-kappaB activation expressed in human HT-29 cells coexpressing hrGFP at 400 uM after 24 hrs by propidium iodide staining-based flow cytometric analysis relative to control. Type of data set: cell-based. The essentials: as §1
The subject of data set [8] is HT-29. The experiment in a line: Inhibition of NF-kappaB activation expressed in human HT-29 cells assessed as inhibition of TNFalpha-stimulated IL8 release at 400 uM after 24 hrs by flow cytometric analysis relative to control. It counts as cell-based. The essentials:
as §2

Data set [9] in a line: Cytotoxicity against mouse […] cells after 48 hrs by MTT assay. Type of data set: cell-based. In outline:
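J774 macrophages in DMEM (4 mM L-glutamine, 10% heat-inactivated FBS) were seeded at 1 × 10^5 cells/well and grown for 48 h at 37 °C, 5% CO2. They were then exposed to compounds at 25–400 µM for 48 h. MTT (0.1 mg/mL final) was added for 3 h, formazan was dissolved in DMSO/glycine buffer pH 10.5, and absorbance was read at 560 nm to give an IC50.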

Data set [10] relates to HT-29. The experiment in a line: Inhibition of NF-kappaB activation expressed in human HT-29 cells assessed as inhibition of TNFalpha-stimulated IL8 release at 20 uM after 24 hrs by flow cytometric analysis relative to control. Type of data set: cell-based. The essentials:
as §2

Data set [11] has as its system HT-29. The experiment in a line: Inhibition of TNF-alpha-induced NFkappaB activation expressed in human HT-29 cells coexpressing hrGFP at 20 uM after 24 hrs by propidium iodide staining-based flow cytometric analysis relative to control. Type of data set: cell-based. In outline: as §1
Data set [12] in a line: Induction of NO release in 0.1 M Tris-HCl and 0.1 mM DTPA at pH 7.4 measured for 20 mins in presence of cysteine. It counts as physicochemical. Particulars: buffer, pH 7.4, 20 min. The essentials:
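Electrochemical NO detection with an ISO-NOP sensor. Compounds in DMSO added to 0.1 M Tris-HCl, 0.1 mM DTPA at pH 7.4 or 8.3. Cysteine (300 or 100 µM) added and NO recorded for 20 min at 25 or 37 °C; compound:Cys ratio 1:1 at 25 °C, with 3:1 and 37 °C runs also made.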

Data set [13] in a line: Inhibition of soybean lipoxygenase using arachidonic acid as substrate. On the set-up: species or system Glycine max. In outline: (§3)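 Soybean 15-lipoxygenase kit assay, arachidonic acid substrate, H2O2 as lipoxygenating agent in 0.1 M Tris-HCl pH 7.4. Single-point screen at 50 µM. IC50 found by varying concentration over 10–100 µM. Quercetin at 4 µM as positive control; duplicate means; Student t-test.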

The test system of data set [14] is HT-29. The experiment in a line: Inhibition of NF-kappaB activation expressed in human HT-29 cells assessed as inhibition of TNFalpha-stimulated IL8 release at 25 uM after 24 hrs by flow cytometric analysis relative to control. Type of data set: cell-based. The essentials: as §2
The test system of data set [15] is HT-29. The experiment in a line: Inhibition of TNF-alpha-induced NFkappaB activation expressed in human HT-29 cells coexpressing hrGFP at 25 uM after 24 hrs by propidium iodide staining-based flow cytometric analysis relative to control. It counts as cell-based. In outline: as §1
Data set [16] has as its system Glycine max. The experiment in a line: Inhibition of soybean lipoxygenase using arachidonic acid as substrate at 50 uM. In outline: as §3
Data set [17] concerns Glycine max. The experiment in a line: Inhibition of soybean lipoxygenase using arachidonic acid as substrate at 4 uM. The essentials: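 Soybean lipoxygenase-15 screening kit with arachidonic acid as substrate and H2O2 as lipoxygenating agent in 0.1 M Tris-HCl, pH 7.4. Values are % inhibition, means of duplicate determinations, Student t-test.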

Take `O=C1CCC(N2C(=O)c3ccccc3C2=O)C(=O)N1` (configuration not stated) [THALIDOMIDE]: the inhibition was found to be 114% in the data set on HT-29 [1], 63% with HT-29 [4], 77% in the data set on HT-29 [6] and 57% with HT-29 [8]. Also, the Activity entry in the data set with HT-29 [2] is “Non-toxic”. Moreover, the MNTC at 24 h in data set [3] was 100 µM. For the same compound, the NF-kappaB activity (% of TNF-alpha control) in the data set with HT-29 [5] was 126%. In addition, the NF-kappaB activity (GFP-positive cells), % of TNF-alpha control with HT-29 [7] was found to be 116%. Further, the pIC50 in [9] was less than 3.40.

For `O=S(=O)(c1ccccc1)c1no[n+]([O-])c1S(=O)(=O)c1ccccc1`, the inhibition in the data set on HT-29 [10] and in the data set with HT-29 [11] was 6% in each case. Moreover, the Activity result in the data set with HT-29 [2] is given as “Non-toxic”; in data set [12] it was 3700 nM/min. Moreover, the MNTC at 24 h in data set [3] was determined as 20 µM.

For `O=C(N/N=C/c1c(-c2ccccc2)no[n+]1[O-])c1cccnc1`, the pIC50 is less than 4.00 in data set [13] and 3.71 in [9]. The Activity result in the data set on HT-29 [2] is “Non-toxic”. For the same compound, the values for the inhibition in the data set with HT-29 [14], with HT-29 [15] and in the data set on Glycine max [16] were 138%, 114% and 14%, respectively. Further, the MNTC at 24 h in [3] was 25 µM.

As for `O=c1c(O)c(-c2ccc(O)c(O)c2)oc2cc(O)cc(O)c12`, the inhibition in the data set with Glycine max [17] worked out at 35%.
